# Source: PubChem BioAssay (several laboratories)
# STAT1 inh: STAT1 signaling inhibition; NIH 3T3 STAT1-luciferase reporter, IFN-gamma, luminescence; inhibition, % at 5.5 µM; 0.35% of 200,000 active; AID 920;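 active means inhibition above a set limit, the mean inhibition across all tested compounds plus 3 SD, cut at about 34% in these data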;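 further: 0% = IFN-gamma with DMSO and 100% = IFN-gamma with 300 µM nifuroxazide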
# C8 TRAIL sens: caspase-8 TRAIL sensitization. NB7+C8 cells + TRAIL, ATPlite viability luminescence. inhibition (viability loss, TRAIL sensitization), % at 10 µM. 1% of 360,000 active. AID 624354;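 active means compounds causing at least 50% loss of cell viability in the single-dose screen, relative to plate controls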
# STAT3 act: activators of IL-6 induced STAT3 signaling. U3A cells, IL-6 STAT3-luciferase reporter, luminescence; 100% = signal with IL-6 EC80 alone. activation (% of control), % at 5.6 µM. 0.91% of 190,000 active. AID 871;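 active means activation above the screen-wide mean of compound activation plus 3 SD, cut at about 130% in these data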;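 further: 0% = background luminescence of wells with medium and substrate only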
#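 Material: STAT1-lacking human U3A cells, STAT3 luciferase reporter | Benchmarks: IL-6-only wells as 100% reference | Probe or stimulus: IL-6 (33 ng/mL) | Timing: Compound 1 h, then IL-6 6 h at 37 °C | Detection: Luminescence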
# STAT3 inh-1: reduces IL-6 driven STAT3 reporter signal; 0.89% of 190,000 active; AID 862; U3A cells, IL-6 STAT3-luciferase reporter, luminescence; host cell line lacks STAT1; inhibition, % at 5.5 µM;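 active means inhibition above the mean inhibition across all screened compounds plus 3 SD, cut at about 44% in these data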;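 further: 0% = DMSO only wells and 100% = 100 µM nifuroxazide control wells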
# PPC-1+TRAIL kill: kills PPC-1 cancer cells in the presence of TRAIL; cell killing (% activity), % at 4 µM or 5 µM; AID 1443; 0.41% of 220,000 active; PPC-1 cells + TRAIL, ATPLite viability luminescence;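 active means cell killing above 50% in the first pass at 4 µM, then a duplicate retest at 5 µM averaging 50% or more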;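 further: plate controls were cells with TRAIL plus DMSO for no effect and medium-only wells lacking cells for full effect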
# STAT3 inh-2: STAT3 inhibition, confirmation assay; shares compounds with STAT3 inh-1; U3A cells, IL-6 STAT3 luciferase reporter, luminescence; cell line lacks STAT1; inhibition, % at 5.7 µM; 45% of 1,200 active; AID 1265;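 active means inhibition above the hit cutoff computed for the primary STAT3 screen, cut at about 44% in these data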;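 further: 0% = IL-6 plus DMSO and 100% = IL-6 plus nifuroxazide control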
# NFkB inh STAT3ct: NF-kappaB inhibition in STAT3 inhibitor counter-screen. shares compounds with STAT3 inh-1. HEK293T NF-kB luciferase reporter, TNF-alpha induced. inhibition, % at 5.7 µM. 36% of 1,200 active;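 active means inhibition above the mean of solvent-only control wells plus 3 SD, cutoff set per campaign, cut at about 13% in these data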;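 further: 0% = TNF-alpha with DMSO and 100% = TNF-alpha with MG high control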
# STAT1 inh 2: counter-screen for STAT3 inhibitors: STAT1 inhibition; shares compounds with STAT3 inh-1; NIH 3T3 STAT1-luciferase reporter, IFN-gamma induced, luminescence; inhibition, % at 5.7 µM; 27% of 1,200 active; AID 1317;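 active means inhibition above the mean plus 3 SD of solvent-only control wells, limit set per screening run, cut at about 16% in these data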;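 further: 0% = DMSO with IFN-gamma and 100% = nifuroxazide control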
# * hit, by the source's call; nt = not tested or not shown. Compounds with a hit are over-represented: about 1.8% of the library has one in this group of screens.
SMILES,STAT1 inh,C8 TRAIL sens,STAT3 act,STAT3 inh-1,PPC-1+TRAIL kill,STAT3 inh-2,NFkB inh STAT3ct,STAT1 inh 2
Cn1c(=O)n(C)c2cc(NC(=O)c3ccccc3NS(C)(=O)=O)ccc21,nt,0,nt,nt,nt,nt,nt,nt
CCN(CC)S(=O)(=O)c1cc(C(=O)Nc2ccncc2)ccc1Cl,22,22,57,56*,18,34,11,17*
Cc1csc(=O)n1CCC(=O)OCC(=O)Nc1ccc(S(N)(=O)=O)cc1,nt,9,nt,nt,nt,nt,nt,nt
COc1cccc(-n2nnnc2SCC(=O)Nc2ccccc2OC)c1,nt,-4,nt,nt,nt,nt,nt,nt
CNC(=O)c1c(NC(=O)C2=COCCO2)sc2c1CCC(C)C2 (stereo not given),nt,-1,nt,nt,nt,nt,nt,nt
CC(CCc1ccccc1)NC(=O)c1ccc(C(=O)NC(C)CCc2ccccc2)cc1 (stereo not given),3,-7,53,60*,8,nt,nt,nt
Cc1nc(NCC2CCCO2)nc2c1C(=O)CC(C)C2 (stereo not given),-4,52*,105,-1,-12,nt,nt,nt
CN(C)c1ccc(/C=N/n2ncc3ccccc32)cc1,-55,51*,95,12,43,nt,nt,nt
CCn1c(SCC(=O)N2CCN(c3ccccc3)CC2)nnc1-c1c[nH]c2ccccc12,12,6,64,51*,16,27,-2,2
O=C(O)c1cccc(N2C(=O)/C(=C/c3ccc([N+](=O)[O-])cc3)C=C2c2ccccc2)c1,39*,-4,46,66*,8,nt,nt,nt
O=C(c1ccc2c(=O)n(-c3ccccc3)c(=S)[nH]c2c1)N1CCCCC1,26,9,63,47*,10,51*,14*,25*
COc1ccc(-c2noc(N3CCCC(C(=O)Nc4ccc(F)cc4F)C3)n2)cc1 (stereo not given),nt,9,nt,nt,nt,nt,nt,nt
CCCCNS(=O)(=O)c1ccc(S(=O)(=O)NCc2ccncc2)cc1,25,22,57,54*,13,35,-3,19*
O=C(Nc1ccc(-c2nc3ccccc3[nH]2)cc1)C1CCCO1 (stereo not given),14,73*,46,68*,21,30,-14,-66
Cc1ccc(S(=O)(=O)NCc2ccncc2)c(C)c1C,29,45,32,81*,nt,82*,26*,14
CSc1ccccc1NC(=O)CN(C)Cc1c(O)ccc2ccccc12,nt,-19,nt,nt,nt,nt,nt,nt
NC1=NC[C@@H](Cc2ccc(O)cc2)N1CCc1cc(C(F)(F)F)cc(C(F)(F)F)c1,nt,-8,nt,nt,19,nt,nt,nt
Cc1nn(-c2ccccc2Cl)c(Cl)c1/C=N/Nc1nc2ccccc2s1,34,56*,39,73*,46,nt,nt,nt
c1ccc2[nH]c(-c3cscn3)nc2c1,-16,2,108,-7,12,nt,nt,nt
CCOc1cc(/C=N\NC(=O)c2ccc(NC(=O)C(C)(C)C)cc2)ccc1OC(=O)c1ccc(C)cc1,-2,15,103,4,12,nt,nt,nt
CCOC(=O)C1=NN(c2ccc(OC)cc2)C(c2ccccc2)CC1=O (stereo not given),4,1,119,-22,22,nt,nt,nt
CCC1CCCCN1c1ccc([N+](=O)[O-])cc1/C=N/NC(=O)Cn1c2ccccc2c(=O)c2ccccc21 (stereo not given),-7,74*,109,-10,22,nt,nt,nt
COCCn1c(C)cc(C(=O)CSc2nnc(C)s2)c1C,39*,50*,26,92*,39,nt,nt,nt
Cc1ccc(C(=O)Nc2cccc(C(=O)O)c2)cc1S(=O)(=O)N1CCCCC1,22,32,58,55*,28,13,14*,18*
COCCc1nc2ccc(C(=O)N(C)Cc3cccc(-n4cccn4)c3)cc2o1,nt,-2,nt,nt,nt,nt,nt,nt
SMILES,STAT1 inh,C8 TRAIL sens,STAT3 act,STAT3 inh-1,PPC-1+TRAIL kill,STAT3 inh-2,NFkB inh STAT3ct,STAT1 inh 2
COC(=O)c1ccccc1OCCCOc1ccc(C)cc1OC,-11,nt,55,59*,nt,30,-24,-97
COC(=O)Oc1ccc(/C=N/NC(=O)CSCc2ccccc2Br)cc1OC,9,7,55,58*,23,66*,2,12
CC(=O)N1CCSc2ccc(S(=O)(=O)Nc3ccccc3C)cc21,nt,17,nt,nt,nt,nt,nt,nt
Cc1cc(C)c(S(=O)(=O)NCc2ccncc2)c(C)c1,27,10,38,75*,27,74*,27*,23*
COc1ccccc1N1C(=O)c2ccccc2NC1c1ccncc1 (stereo not given),7,4,101,4,32,nt,nt,nt
COc1cccc(NC(=O)CN(C)C(=O)c2cc(C)on2)c1,nt,-13,nt,nt,nt,nt,nt,nt
CCc1ccccc1NC(=O)C1CCCC1,nt,-5,nt,nt,nt,nt,nt,nt
O=C(NC1=NCCS1)c1cc(-c2ccc(F)cc2)nc2ccccc12,-2,10,99,-1,14,nt,nt,nt
O=C1Nc2ccc(Br)cc2C1(O)c1ccccc1 (stereo not given),nt,3,nt,nt,nt,nt,nt,nt
Cc1cnc(NC(=O)CC(C)c2ccccc2)s1 (stereo not given),nt,27,nt,nt,nt,nt,nt,nt
CCN(CC)C1CCN(C(=O)c2cc(COc3cccc4cccnc34)on2)C1 (stereo not given),nt,-7,nt,nt,nt,nt,nt,nt
CC(OC(=O)c1ccccc1C(=O)O)c1ccccc1 (stereo not given),nt,-23,nt,nt,nt,nt,nt,nt
CCCn1c(C)cc(C(=O)COC(=O)c2cc(S(=O)(=O)NCC(C)C)c(Cl)cc2Cl)c1C,3,94*,110,-7,-11,nt,nt,nt
CCN1CCN(C(=O)c2[nH]c3ccc(OC)cc3c2C)CC1,nt,5,nt,nt,nt,nt,nt,nt
O=C(/C=C/c1ccc(Cl)cc1)Nc1ccc(CN2CCOCC2)cc1,4,33,60,45*,24,62*,14*,6
Cc1nc(NCc2ccco2)c2c3c(sc2n1)CCC3,-54,11,167*,-76,22,nt,nt,nt
CC1(CCl)N([O-])C2=C(CCCC2)[N+]1=O (stereo not given),nt,-11,nt,nt,13,nt,nt,nt
O=C(COn1nnc2ccc(S(=O)(=O)N3CCOCC3)cc21)NCc1cccc(Cl)c1,nt,-5,nt,nt,nt,nt,nt,nt
c1ccc(-c2ncc(-c3ccn[nH]3)s2)cc1,-22,43,65,46*,24,2,-24,-112
CC(=O)c1cn(CC(=O)Nc2ccccc2C)c2ccccc12,25,0,64,44*,21,44*,4,12
COc1ccc2c(=O)c(-c3ccc4c(c3)OCO4)coc2c1,-70,57*,52,55*,40,26,-12,-104
O=C(Nc1nc2ccccc2n1CCN1CCCCC1)C1CCCCC1,7,55*,98,7,6,nt,nt,nt
CCOc1ccc(-n2c(-c3ccc(OC)cc3)c[n+]3c2CCCCC3)cc1,25,41,29,85*,18,87*,15*,33*
